Results on 31 sequences are retold here after the array DNA melting data of Ke et al. (doi:10.1101/2024.01.08.574731).

The nature of data set [1]: folding enthalpy; higher = less favourable; fluorescence melt of hairpins on a sequencing array, two-state fit. The conditions noted are these: sodium 0.088 M. The method, boiled down: (§1)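 Cy3 signals were normalised both to pre-quench Cy3 and to control constructs. They came from library hairpins carrying annealed Cy3 and quencher oligos on a sequenced MiSeq flow cell, imaged in 50 mM Na-HEPES pH 8.0, 25 mM NaCl, in 2.5 °C steps up to 60 °C. Bootstrapped two-state fits gave melting temperature and folding enthalpy, and four replicates were combined by inverse variance. Fitted temperatures were then raised by 9.35 °C to match UV melts.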

A short description of data set [2]: melting temperature; fluorescence melt of hairpins on a sequencing array, two-state fit, raised by 9.35 °C to match UV melts. The conditions noted are these: sodium 0.088 M. The method, boiled down:
as §1

As to GATCTTGTTGAAGATC ((((((....)))))), in data set [1], the folding enthalpy is -27.2 kcal/mol. Besides, the Tm in data set [2] worked out at 45 °C.
In the same order, the values of GATCTTTAAAAGATC ((((((...)))))) are -23 kcal/mol and 39.9 °C.
With GATCTTTACAAAGATC ((((((....)))))), in data set [1], the folding enthalpy is -33.8 kcal/mol. Moreover, the Tm in data set [2] turned out to be 46.5 °C.
Consider GATCTTTACGAAGATC ((((((....)))))), for which, in data set [1], the folding enthalpy is -32.2 kcal/mol. The Tm in data set [2] was 45.3 °C.
Regarding GATCTTTACTAAGATC ((((((....)))))), in data set [1], the folding enthalpy is -38 kcal/mol. For the same sequence, in data set [2], the Tm amounted to 45 °C.
For GATCTTTAGAAAGATC ((((((....)))))), in data set [1], the folding enthalpy is -31.1 kcal/mol. For the same sequence, the Tm in data set [2] came out at 40.6 °C.
The corresponding values for GATCTTTAGCAAGATC ((((((....)))))) are -28.2 kcal/mol and 37.1 °C.
For GATCTTTAGGAAGATC ((((((....)))))), the folding enthalpy in data set [1] was -28.5 kcal/mol. In addition, in data set [2], the Tm stood at 42.6 °C.
For GATCTTTAGTAAGATC ((((((....)))))), the folding enthalpy in data set [1] is -29.9 kcal/mol. The Tm in data set [2] came out at 40 °C.
Turning to GATCTTTATTAAGATC ((((((....)))))), in data set [1], the folding enthalpy is -34.2 kcal/mol. For the same sequence, in data set [2], the Tm was 43.5 °C.
The corresponding values for GATCTTTCAAAGATC ((((((...)))))) are -28.5 kcal/mol and 44.5 °C.
In the same order, the values of GATCTTTCATAAGATC ((((((....)))))) are -31.4 kcal/mol and 44.8 °C.
As to GATCTTTCTAAGATC ((((((...)))))), the folding enthalpy in data set [1] was -34.2 kcal/mol. Further, the Tm in data set [2] came out at 45.2 °C.
In the same order, the values of GATCTTTCTTAAGATC ((((((....)))))) are -37.3 kcal/mol and 44.9 °C.
For the sequence GATCTTTGAAAGATC ((((((...)))))), the folding enthalpy in data set [1] was -25.8 kcal/mol. The Tm in data set [2] amounted to 38.1 °C.
In the same order, the values of GATCTTTGGAAGATC ((((((...)))))) are -26.6 kcal/mol and 41.2 °C.
In the same order, the values of GATCTTTGGTAAGATC ((((((....)))))) are -30.8 kcal/mol and 42.5 °C.
In the same order, the values of GATCTTTTATAAGATC ((((((....)))))) are -34.5 kcal/mol and 44.1 °C.
For the sequence GATCTTTTCAAGATC ((((((...)))))), in data set [1], the folding enthalpy was -36.3 kcal/mol. In data set [2], the Tm was 47.7 °C.
The corresponding values for GATCTTTTCCAAGATC ((((((....)))))) are -36.2 kcal/mol and 42.9 °C.
The corresponding values for GATCTTTTCGAAGATC ((((((....)))))) are -33.5 kcal/mol and 46.4 °C.
Take GATCTTTTTTAAGATC ((((((....)))))): the folding enthalpy in data set [1] is -35.2 kcal/mol. In addition, in data set [2], the Tm is 45.2 °C.
With GATGAACGAAAGTTGATC (((.(((....))).))), the folding enthalpy in data set [1] was -22.7 kcal/mol. For the same sequence, the Tm in data set [2] was found to be 38.1 °C.
The corresponding values for GATGAACGAAAGTTTATC (((.(((....))).))) are -29.3 kcal/mol and 44.6 °C.
The corresponding values for GATGAAGCGAAAGCTATC (((..(((....)))))) are -10.4 kcal/mol and 28.4 °C.
With GATGAAGGAAACTTCACC (.(((((....))))).), in data set [1], the folding enthalpy was -13.2 kcal/mol. Moreover, the Tm in data set [2] was 32.2 °C.
As for GATGACCGAAAGGTTATC (((.(((....))).))), the folding enthalpy in data set [1] is -36.2 kcal/mol. Besides, the Tm in data set [2] stood at 51 °C.
On to GATGACGAAAGTCAAATC ((((((....)))..))), for which the folding enthalpy in data set [1] is -11.8 kcal/mol. In data set [2], the Tm came out at 34.6 °C.
The corresponding values for GATGACGAAAGTCATATC ((((((....)))..))) are -14 kcal/mol and 50 °C.
In the same order, the values of GATGACGAAAGTCCTATC ((((((....)))..))) are -9.62 kcal/mol and 24 °C.
In the case of GATGACGAAAGTCGGATC ((((((....)))..))), in data set [1], the folding enthalpy was -13.4 kcal/mol. Further, in data set [2], the Tm was 34.3 °C.
